From ChEMBL document CHEMBL2093137, “WHO-TDR NTD Screening”
≈ marks a conversion by molar mass, not a printed value.

Assays:
Plasmodium falciparum K1 = assay: WHO-TDR: Malaria; assay type: functional, organism-based, Homo sapiens; details: Erythrocyte
Summary of the method: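 Values are IC50 figures for antiplasmodial potency. They come from a whole-organism screen of 10,000 diverse Life Chemicals compounds against Plasmodium falciparum K1 growing inside human red blood cells, run by previously published standard procedures.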

[1] = WHO-TDR: Cytotoxicity; assay type: toxicity, cell-based; details: human, MRC5 cells
Leishmania infantum = assay: WHO-TDR: Leishmaniasis; assay type: functional, organism-based, Mus musculus; details: Macrophage
Summary of the method: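 Values are IC50 figures for antiparasitic potency. They come from a whole-organism screen of a 10,000-compound diverse Life Chemicals library against Leishmania infantum MHOM/MA(BE)/67 amastigotes inside murine peritoneal macrophage host cells.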

Schistosoma mansoni = assay: WHO-TDR: Schistosomiasis; assay type: functional; set-up: concentration or dose not given beside the values
Summary of the method: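 A diverse library of 10,000 compounds from Life Chemicals, filtered for drug-likeness and reactive groups, was screened against whole larval and/or adult Schistosoma mansoni worms of the Puerto Rican strain. Previously published standard procedures were followed, with a reference drug as positive control. Activity is given as percent inhibition and as IC50.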

Onchocerca ochengi = assay: WHO-TDR: Onchocerciasis; assay type: functional; set-up: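 at 12.5 µM on microfilariae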
Summary of the method: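 A diverse library of 10,000 compounds from Life Chemicals, filtered for drug-likeness and reactive groups, was screened against whole microfilariae of Onchocerca ochengi or Onchocerca lienalis. These animal pathogens served as stand-ins for the human parasite. Activity is given as percent inhibition and as IC50.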

Brugia malayi = assay: WHO-TDR: Lymphatic Filariasis; assay type: functional; set-up: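 tested at 10 µM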
Summary of the method: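 A diverse library of 10,000 compounds from Life Chemicals was screened against Brugia malayi microfilariae in a whole-organism assay. The library had been filtered for drug-likeness and reactive groups. Activity is given as percent inhibition and as IC50.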

[2] = tested on: Trypanosoma brucei brucei; assay: WHO-TDR: Human African Trypanosomiasis (HAT); assay type: functional, organism-based; details: Squib-427
Summary of the method: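 Values are IC50 figures for antiparasitic potency. They come from a whole-organism screen of 10,000 diverse Life Chemicals compounds against bloodstream-form Trypanosoma brucei (Squib 427 strain).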

Trypanosoma cruzi = assay: WHO-TDR: Chagas disease; assay type: functional, organism-based, Homo sapiens; details: MRC5
Summary of the method: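 Following previously published standard procedures, with a reference drug as positive control, a whole-organism assay was run on Trypanosoma cruzi Tulahuen CL2 beta-galactosidase strain amastigotes inside MRC-5SV2 human lung fibroblast host cells. The 10,000 compounds tested formed a diverse Life Chemicals library filtered for drug-likeness and reactive groups. Results are expressed as IC50 for antiparasitic potency.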

SMILES	IC50 (Plasmodium falciparum K1) [µg/mL]	IC50 [1] [µg/mL]	IC50 (Leishmania infantum) [µg/mL]	% Inhibition (Schistosoma mansoni) [%]	% Inhibition (Onchocerca ochengi) [%]	% Inhibition (Brugia malayi) [%]	IC50 [2] [µg/mL]	IC50 (Trypanosoma cruzi) [µg/mL]
Cc1cccc(Nc2ccc(NCCNC(=O)Nc3ccccc3)nn2)n1	4.75 (≈ 13.1 µM)	10.4 (≈ 28.7 µM)	> 10.9	0	100	0	> 10.9	> 10.9
Cc1ccnc(Nc2ccc(NCCNS(=O)(=O)c3ccc(F)cc3)nn2)c1	12.1 (≈ 30 µM)	> 12.1	3.91 (≈ 9.71 µM)	0	100	50	3.91 (≈ 9.71 µM)	4.13 (≈ 10.3 µM)
COc1ccc(CC(=O)N2CCN(c3nccn3-c3cccc(Cl)c3)CC2)cc1OC	> 14.3	> 14.3	0.464 (≈ 1.05 µM)	16.7	0	0	> 14.3	> 14.3
COc1ccc(C(CNS(=O)(=O)c2ccc(Cl)s2)N2CCOCC2)cc1 (stereo not drawn)	> 12.5	> 12.5	> 12.5	0	100	0	> 12.5	> 12.5
O=S(=O)(CCCOc1ccc(F)cc1)N1CCc2ccccc21	> 10.1	> 10.1	> 10.1	0	100	0	3.22 (≈ 9.6 µM)	3.09 (≈ 9.2 µM)
O=S(=O)(CCCOc1ccc2c(c1)OCO2)NC1CCN(Cc2ccccc2)CC1	> 13	> 13	> 13	16.7	100	0	8.57 (≈ 19.8 µM)	13 (≈ 30 µM)
CS(=O)(=O)c1ccc2nc(N(Cc3cccnc3)C(=O)c3ccc4ccccc4c3)sc2c1	> 14.2	> 14.2	4.6 (≈ 9.71 µM)	0	0	0	> 14.2	0.225 (≈ 0.475 µM)
COc1ccc(S(=O)(=O)NCC(c2cccc3ccccc23)N(C)C)cc1C (stereo not drawn)	> 12	> 12	> 12	0	100	0	4.02 (≈ 10.1 µM)	> 12
Cc1ccc(Cn2c(CO)cnc2SCC(=O)Nc2cccc3ccccc23)cc1	> 12.5	> 12.5	> 12.5	0	100	25	> 12.5	> 12.5
CCOc1ccccc1C(=O)Nc1sc(SCC(N)=O)nc1-c1ccccc1	> 12.4	> 12.4	> 12.4	0	100	0	3.97 (≈ 9.6 µM)	7.06 (≈ 17.1 µM)
O=c1ccc(-c2ccc(F)cc2)nn1CCCNS(=O)(=O)/C=C/c1ccccc1	6.97 (≈ 16.9 µM)	6.58 (≈ 15.9 µM)	> 12.4	0	100	0	5.43 (≈ 13.1 µM)	> 12.4
O=C(CC(c1ccccc1)c1ccccc1)NCCCn1nc(-c2ccncc2)ccc1=O	5.95 (≈ 13.6 µM)	> 13.2	> 13.2	0	100	0	7.53 (≈ 17.2 µM)	5.91 (≈ 13.5 µM)
O=C(CSc1ccc(NC(=O)c2ccco2)nn1)Nc1ccccc1C(F)(F)F	> 12.7	> 12.7	> 12.7	0	100	0	> 12.7	> 12.7
CCc1ccc2nc(N(CCCn3ccnc3)C(=O)C3COc4ccccc4O3)sc2c1 (stereo not drawn)	0.363 (≈ 0.809 µM)	4.4 (≈ 9.81 µM)	4.71 (≈ 10.5 µM)	0	100	0	4.71 (≈ 10.5 µM)	1.22 (≈ 2.73 µM)
O=C(Nc1ccc(OC(F)(F)F)cc1)c1csc(NS(=O)(=O)c2cccs2)n1	> 13.5	> 13.5	> 13.5	0	100	20	> 13.5	> 13.5
COc1ccc(-c2nnc(NC(=O)c3ccn(C)n3)o2)cc1OC	> 9.88	1.41 (≈ 4.28 µM)	> 9.88	25	100	0	> 9.88	> 9.88
COc1ccc2nc(-c3ccc(OC)c(NC(=O)c4c(F)cccc4Cl)c3)cn2n1	> 12.8	> 12.8	0.415 (≈ 0.972 µM)	0	0	0	> 12.8	> 12.8
Cc1ccnc(Nc2ccc(NCCNC(=O)c3ccc(F)cc3Cl)nn2)c1	5.9 (≈ 14.7 µM)	> 12	> 12	0	100	25	4.09 (≈ 10.2 µM)	> 12
Cc1cc(-c2nnc(NC(=O)CSc3ccc(F)cc3)o2)nn1C	> 10.4	> 10.4	0.337 (≈ 0.97 µM)	0	0	33.33	> 10.4	> 10.4
Cc1ccc(S(=O)(=O)N2CCC(C(=O)Nc3c(C(N)=O)oc4ccccc34)CC2)cc1	> 13.2	> 13.2	> 13.2	0	100	0	> 13.2	> 13.2
CCn1nc(C(=O)Nc2nnc(-c3ccc4c(c3)CCCC4)o2)cc1C	> 10.5	> 10.5	> 10.5	16.7	100	0	> 10.5	> 10.5
Cc1cccc2sc(N(CCCn3ccnc3)C(=O)c3ccc(Cl)s3)nc12	0.619 (≈ 1.48 µM)	5.04 (≈ 12.1 µM)	> 13.6	0	100	0	> 13.6	1.22 (≈ 2.93 µM)
O=C(Cc1csc(NC(=O)c2ccc[nH]c2=O)n1)NCc1ccncc1	> 11.1	> 11.1	> 11.1	100	0	20	> 11.1	> 11.1
CCOC(=O)Cn1/c(=N\C(=O)CCCS(=O)(=O)Cc2ccccc2)sc2cc(F)ccc21	> 14.4	> 14.4	> 14.4	0	100	0	> 14.4	> 14.4
O=C(Nc1nc(-c2ccc3c(c2)OCCO3)cs1)C1CCN(S(=O)(=O)c2ccc(Cl)cc2)CC1	8.56 (≈ 16.5 µM)	2.74 (≈ 5.28 µM)	> 15.6	0	50	0	0.586 (≈ 1.13 µM)	0.697 (≈ 1.34 µM)
O=C(Nc1nnc(Cc2cccs2)o1)c1cc(Cl)sc1Cl	> 10.8	0.967 (≈ 2.68 µM)	> 10.8	0	0	0	0.342 (≈ 0.949 µM)	0.632 (≈ 1.75 µM)
